# ChEMBL document CHEMBL4321831, “Vaccine Adjuvants Derivatized from Momordica Saponins I and II” (J Med Chem, 2019)
# Active and inactive are the calls of the source. No cut-off for these calls is given here.
# What was measured:
# Mus musculus [1] = assay: Immuno-adjuvant activity in recombinant Porphyromonas gingivalis HagB-immunized BALB/c mouse assessed as potentiation of antibody response to rHagB by measuring increase in serum anti-rHagB IgG1 activity at 100 ug, sc administered immediately and on day 14, 28 and measured at week 2 to 4 by ELISA; type: functional, organism-based
# Mus musculus [2] = assay: Immuno-adjuvant activity in OVA-immunized BALB/c mouse assessed as potentiation of antibody response to OVA by measuring increase in serum anti-OVA IgG1 activity at 100 ug, sc administered immediately and on day 14, 28 and measured at week 6 by ELISA; type: functional, organism-based
# Method in brief: (§1)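 Female BALB/c mice (8–10 weeks, six per group) got sc OVA (20 μg) plus adjuvant (100 μg) on days 0, 14 and 28. Tail-vein serum was taken before each dose and 2 weeks after the last. ELISA plates were coated with OVA (0.1 μg/mL) in borate-buffered saline, pH 8.2. Serial 2-fold serum dilutions were run in duplicate, detected with HRP anti-mouse IgG/IgG1/IgG2a and o-phenylenediamine, and read at 490 nm.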
# Mus musculus [3] = assay: Immuno-adjuvant activity in OVA-immunized BALB/c mouse assessed as potentiation of antibody response to OVA by measuring serum anti-OVA IgG1 level at 100 ug, sc administered immediately and on day 14, 28 and measured at week 6 by ELISA (reference value: 113 +/- 37 ug/ml); type: functional; method in brief: as §1
# Mus musculus [4] = assay: Immuno-adjuvant activity in OVA-immunized BALB/c mouse assessed as potentiation of antibody response to OVA by measuring serum anti-OVA IgG2a level at 100 ug, sc administered immediately and on day 14, 28 and measured at week 6 by ELISA (reference value: 0.1 ug/ml); type: functional; method in brief: as §1
# Mus musculus [5] = assay: Immuno-adjuvant activity in OVA-immunized BALB/c mouse assessed as potentiation of antibody response to OVA by measuring ratio of serum anti-OVA IgG2a to serum anti-OVA IG1 level at 100 ug, sc administered immediately and on day 14, 28 and measured at week 6 by ELISA; type: functional
# [6] = Toxicity in OVA-immunized BALB/c mouse assessed as changes in body weight at 100 ug, sc administered immediately and on day 14, 28 and measured at week 6; type: organism-based; conditions: in vivo
# Method in brief: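 Female BALB/c mice (8–10 weeks, six per group) received sc OVA (20 μg) with adjuvant (100 μg) on days 0, 14 and 28. Body weight was recorded before each immunization and 2 weeks after the final one.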
# Mus musculus [7] = assay: Immuno-adjuvant activity in recombinant Porphyromonas gingivalis HagB-immunized BALB/c mouse assessed as potentiation of antibody response to rHagB by measuring serum anti-rHagB IgG2a activity at 100 ug, sc administered immediately and on day 14, 28 and measured at week 6 by ELISA; type: functional, organism-based
# Mus musculus [8] = assay: Immuno-adjuvant activity in OVA-immunized BALB/c mouse assessed as potentiation of antibody response to OVA by measuring increase in serum anti-OVA IgG1 activity at 100 ug, sc administered immediately and on day 14, 28 and measured at week 2 to 4 by ELISA; type: functional, organism-based; method in brief: as §1
# Mus musculus [9] = assay: Immuno-adjuvant activity in OVA-immunized BALB/c mouse assessed as potentiation of antibody response to OVA by measuring serum anti-OVA IgG2a activity at 100 ug, sc administered immediately and on day 14, 28 and measured at week 2 by ELISA; type: functional, organism-based; method in brief: as §1
# Mus musculus [10] = assay: Immuno-adjuvant activity in OVA-immunized BALB/c mouse assessed as potentiation of antibody response to OVA by measuring increase in serum anti-OVA IgG2a activity at 100 ug, sc administered immediately and on day 14, 28 and measured at week 4 to 6 by ELISA; type: functional, organism-based; method in brief: as §1
# Mus musculus [11] = assay: Immuno-adjuvant activity in recombinant Porphyromonas gingivalis HagB-immunized BALB/c mouse assessed as potentiation of antibody response to rHagB by measuring serum anti-rHagB IgG1 activity at 100 ug, sc administered immediately and on day 14, 28 and measured at week 6 by ELISA; type: functional, organism-based
# Mus musculus [12] = assay: Immuno-adjuvant activity in recombinant Porphyromonas gingivalis HagB-immunized BALB/c mouse assessed as potentiation of antibody response to rHagB by measuring increase in serum anti-rHagB IgG activity at 100 ug, sc administered immediately and on day 14, 28 and measured at week 2 to 4 by ELISA; type: functional, organism-based
# Mus musculus [13] = assay: Immuno-adjuvant activity in recombinant Porphyromonas gingivalis HagB-immunized BALB/c mouse assessed as potentiation of antibody response to rHagB by measuring increase in serum anti-rHagB IgG activity at 100 ug, sc administered immediately and on day 14, 28 and measured at week 6 by ELISA; type: functional, organism-based
# Mus musculus [14] = assay: Immuno-adjuvant activity in recombinant Porphyromonas gingivalis HagB-immunized BALB/c mouse assessed as potentiation of antibody response to rHagB by measuring increase in serum anti-rHagB IgG2a activity at 100 ug, sc administered immediately and on day 14, 28 and measured at week 2 to 4 by ELISA; type: functional, organism-based
# Mus musculus [15] = assay: Immuno-adjuvant activity in OVA-immunized BALB/c mouse assessed as potentiation of antibody response to OVA by measuring increase in serum anti-OVA IgG activity at 100 ug, sc administered immediately and on day 14, 28 and measured at week 4 to 6 by ELISA; type: functional, organism-based; method in brief: as §1
# Mus musculus [16] = assay: Immuno-adjuvant activity in OVA-immunized BALB/c mouse assessed as potentiation of antibody response to OVA by measuring increase in serum anti-OVA IgG activity at 100 ug, sc administered immediately and on day 14, 28 and measured at week 2 to 6 by ELISA; type: functional, organism-based; method in brief: as §1
# [17] = Acute toxicity in BALB/c mouse assessed as mouse survival at 100 to 200 ug, sc measured after 5 days; type: organism-based; conditions: in vivo
# Method in brief: (§2)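 Female BALB/c mice, 10 weeks old, 5 per group, given a single subcutaneous injection in the neck of adjuvant in 0.1 mL PBS at doses from 100 to 5000 μg, with untreated controls. Survival was counted 5 days after injection. Surviving mice were checked through day 7 for fur condition, behaviour, lethargy and lesion formation.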
# Mus musculus [18] = assay: Immuno-adjuvant activity in OVA-immunized BALB/c mouse assessed as potentiation of antibody response to OVA by measuring increase in serum anti-OVA IgG activity at 100 ug, sc administered immediately and on day 14, 28 and measured at week 2 to 4 by ELISA; type: functional, organism-based; method in brief: as §1
# Mus musculus [19] = assay: Immuno-adjuvant activity in OVA-immunized BALB/c mouse assessed as potentiation of antibody response to OVA by measuring serum anti-OVA IgG activity at 100 ug, sc administered immediately and on day 14, 28 and measured at week 6 by ELISA; type: functional, organism-based; method in brief: as §1
# Mus musculus [20] = assay: Immuno-adjuvant activity in recombinant Porphyromonas gingivalis HagB-immunized BALB/c mouse assessed as potentiation of antibody response to rHagB by measuring increase in serum anti-rHagB IgG2a activity at 100 ug, sc administered immediately and on day 14, 28 and measured at week 2 to 6 by ELISA; type: functional, organism-based
# [21] = Acute toxicity in BALB/c mouse assessed as mouse survival at 5000 ug, sc measured after 5 days; type: organism-based; conditions: in vivo; method in brief: as §2
# [22] = Acute toxicity in BALB/c mouse assessed as lethargy at 100 to 2000 ug, sc measured at day 7 post injection; type: organism-based; conditions: in vivo; method in brief: as §2
# [23] = Acute toxicity in BALB/c mouse assessed as lesion formation at 100 to 2000 ug, sc measured at day 7 post injection; type: organism-based; conditions: in vivo; method in brief: as §2
# [24] = Acute toxicity in BALB/c mouse assessed as normal animal behaviour with healthy fur at 100 to 2000 ug, sc measured at day 5 post injection; type: organism-based; conditions: in vivo; method in brief: as §2
# [25] = Acute toxicity in BALB/c mouse assessed as mouse survival at 100 to 2000 ug, sc measured after 5 days; type: organism-based; conditions: in vivo; method in brief: as §2
SMILES,Activity (Mus musculus [1]),Activity (Mus musculus [2]),Activity (Mus musculus [3]) [µg/mL],Activity (Mus musculus [4]) [µg/mL],Ratio (Mus musculus [5]),Activity [6],Activity (Mus musculus [8]),Activity (Mus musculus [9]),Activity (Mus musculus [10]),Activity (Mus musculus [11]),Activity (Mus musculus [12]),Activity (Mus musculus [13]),Activity (Mus musculus [16]),also measured
CCCCCCCCCCCCNC(=O)[C@H]1O[C@@H](O[C@H]2CC[C@]3(C)[C@H]4CC=C5[C@H]6CC(C)(C)CC[C@]6(C(=O)O[C@@H]6O[C@H](C)[C@H](O)[C@H](O)[C@H]6O[C@@H]6O[C@@H](C)[C@H](O[C@@H]7OC[C@@H](O)[C@H](O)[C@H]7O)[C@@H](O[C@@H]7O[C@H](CO)[C@@H](O)[C@H](O[C@@H]8OC[C@@H](O)[C@H](O)[C@H]8O)[C@H]7O)[C@H]6O)[C@H](O)C[C@@]5(C)[C@]4(C)CC[C@H]3[C@]2(C)C=O)[C@H](O[C@@H]2O[C@H](CO)[C@H](O)[C@H](O)[C@H]2O)[C@@H](O[C@@H]2O[C@@H](C)[C@H](O)[C@@H](O)[C@H]2O)[C@@H]1O,Active,Active,869,1,<0.001,Non-Toxic,Active,inactive,inactive,inactive,Active,inactive,,Activity (Mus musculus [7]): inactive; Activity (Mus musculus [14]): Active; Activity (Mus musculus [15]): Active
C[C@@H]1O[C@@H](O[C@H]2[C@H](O)[C@@H](C(=O)O)O[C@@H](O[C@H]3CC[C@]4(C)[C@H]5CC=C6[C@H]7CC(C)(C)CC[C@]7(C(=O)O[C@@H]7O[C@H](C)[C@H](O)[C@H](O)[C@H]7O[C@@H]7O[C@@H](C)[C@H](O[C@@H]8OC[C@@H](O)[C@H](O)[C@H]8O)[C@@H](O[C@@H]8O[C@H](CO)[C@@H](O)[C@H](O[C@@H]9OC[C@@H](O)[C@H](O)[C@H]9O)[C@H]8O)[C@H]7O)CC[C@@]6(C)[C@]5(C)CC[C@H]4[C@]3(C)C=O)[C@@H]2O[C@@H]2O[C@H](CO)[C@H](O)[C@H](O)[C@H]2O)[C@H](O)[C@H](O)[C@H]1O,Active,,233,0.2,<0.001,Non-Toxic,Active,inactive,inactive,inactive,Active,inactive,inactive,
CC1(C)CC[C@]2(C(=O)O[C@@H]3O[C@H](CO)[C@@H](O)[C@H](O[C@@H]4O[C@H](CO)[C@@H](O)[C@H](O[C@@H]5O[C@H](CO)[C@@H](O)[C@H](O[C@@H]6O[C@H](CO)[C@@H](O)[C@H](O[C@@H]7O[C@H](CO)[C@@H](O)[C@H](O)[C@H]7O)[C@H]6O)[C@H]5O)[C@H]4O)[C@H]3O)[C@H](O)C[C@]3(C)C(=CC[C@@H]4[C@@]5(C)CC[C@H](O[C@@H]6O[C@H](CO)[C@@H](O)[C@H](O[C@@H]7O[C@H](CO)[C@@H](O)[C@H](O[C@@H]8O[C@H](CO)[C@@H](O)[C@H](O)[C@H]8O)[C@H]7O)[C@H]6O)[C@@](C)(C=O)[C@@H]5CC[C@]43C)[C@H]2C1,,,,,,,,,,,,,,survival at 120 h [17]: 0%
C[C@@H]1O[C@@H](O[C@H]2[C@H](O)[C@@H](C(=O)O)O[C@@H](O[C@H]3CC[C@]4(C)[C@H]5CC=C6[C@H]7CC(C)(C)CC[C@]7(C(=O)O[C@@H]7O[C@H](C)[C@H](O)[C@H](O)[C@H]7O[C@@H]7O[C@@H](C)[C@H](O[C@@H]8OC[C@@H](O)[C@H](O)[C@H]8O)[C@@H](O[C@@H]8O[C@H](CO)[C@@H](O)[C@H](O[C@@H]9OC[C@@H](O)[C@H](O)[C@H]9O)[C@H]8O)[C@H]7O)[C@H](O)C[C@@]6(C)[C@]5(C)CC[C@H]4[C@]3(C)C=O)[C@@H]2O[C@@H]2O[C@H](CO)[C@H](O)[C@H](O)[C@H]2O)[C@H](O)[C@H](O)[C@H]1O,Active,,262,0.1,<0.001,Non-Toxic,Active,inactive,inactive,inactive,Active,inactive,,Activity (Mus musculus [18]): Active; Activity (Mus musculus [19]): inactive
CCCCCCCCCCCCNC(=O)[C@H]1O[C@@H](O[C@H]2CC[C@]3(C)[C@H]4CC=C5[C@H]6CC(C)(C)CC[C@]6(C(=O)O[C@@H]6O[C@H](C)[C@H](O)[C@H](O)[C@H]6O[C@@H]6O[C@@H](C)[C@H](O[C@@H]7OC[C@@H](O)[C@H](O)[C@H]7O)[C@@H](O[C@@H]7O[C@H](CO)[C@@H](O)[C@H](O[C@@H]8OC[C@@H](O)[C@H](O)[C@H]8O)[C@H]7O)[C@H]6O)CC[C@@]5(C)[C@]4(C)CC[C@H]3[C@]2(C)C=O)[C@H](O[C@@H]2O[C@H](CO)[C@H](O)[C@H](O)[C@H]2O)[C@@H](O[C@@H]2O[C@@H](C)[C@H](O)[C@@H](O)[C@H]2O)[C@@H]1O,Active,Active,713,208,0.312,Non-Toxic,Active,inactive,Active,inactive,Active,Active,Active,Activity (Mus musculus [20]): Active; survival at 120 h [21]: 0%; Activity [22]: Non-Toxic; Activity [23]: Non-Toxic; Activity [24]: Non-Toxic; survival at 120 h [25]: 100%
